Test results reported in ChEMBL document CHEMBL1255214, “Structure-based design of imidazo[1,2-a]pyrazine derivatives as selective inhibitors of Aurora-A kinase in cells” (Bioorg Med Chem Lett, 2010).
pIC50: −log10 of the molar value.

What was measured:
[1] = biological target: T1, Aurora kinase A (Homo sapiens) (UniProt O14965); assay: Inhibition of human aurora A at 10 uM
T1 sequence (whole entry): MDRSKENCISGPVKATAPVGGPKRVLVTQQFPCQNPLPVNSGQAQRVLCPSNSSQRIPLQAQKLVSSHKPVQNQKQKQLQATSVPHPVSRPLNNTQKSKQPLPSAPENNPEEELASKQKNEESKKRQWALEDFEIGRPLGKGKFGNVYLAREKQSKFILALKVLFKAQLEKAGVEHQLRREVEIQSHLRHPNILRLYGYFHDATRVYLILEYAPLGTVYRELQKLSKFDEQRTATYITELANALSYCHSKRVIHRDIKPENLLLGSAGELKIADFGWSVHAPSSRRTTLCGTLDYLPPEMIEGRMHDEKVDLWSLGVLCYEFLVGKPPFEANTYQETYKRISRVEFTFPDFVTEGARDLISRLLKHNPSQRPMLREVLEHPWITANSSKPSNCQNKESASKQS
Procedure, shortened: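 Recombinant human Aurora-A kinase, tested at a single concentration; percent inhibition reported as mean of samples run in triplicate.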

Aurora kinase A = biological target: T2, Aurora kinase A (Homo sapiens, UniProt O14965); assay: Inhibition of human aurora A
T2 sequence (O14965 whole entry): T1 sequence (whole entry)
Procedure, shortened: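 Recombinant human Aurora-A kinase; IC50 measured by either a Flashplate or a Filterplate assay. Values are means of two independent determinations, or mean (SD) where n >2; some are means of samples run in triplicate.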

Aurora kinase C = biological target: T3, Aurora kinase C (Homo sapiens, UniProt Q9UQB9); assay: Inhibition of human aurora C
T3 sequence (Q9UQB9 whole entry): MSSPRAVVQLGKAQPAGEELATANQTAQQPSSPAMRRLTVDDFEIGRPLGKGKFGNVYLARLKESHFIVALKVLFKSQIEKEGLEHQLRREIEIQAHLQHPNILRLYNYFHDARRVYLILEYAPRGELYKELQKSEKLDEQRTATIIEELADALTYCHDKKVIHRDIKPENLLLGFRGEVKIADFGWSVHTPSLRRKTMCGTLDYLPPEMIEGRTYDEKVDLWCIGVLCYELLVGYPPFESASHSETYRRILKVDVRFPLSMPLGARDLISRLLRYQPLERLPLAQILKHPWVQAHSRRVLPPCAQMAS
Procedure, shortened: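 Recombinant human Aurora-C kinase; IC50 measured by Filterplate assay.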

HCT-116 = assay: Growth inhibition of human HCT116 cells; assay type: functional
Procedure, shortened: (§1)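 MTT read-out of cell growth, with GI50 taken from the resulting data.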

HeLa = assay: Growth inhibition of human HeLa cells; assay type: functional; procedure, shortened: as §1
Homo sapiens = species: Homo sapiens; assay: Selectivity ratio of IC50 for human aurora B to IC50 for human aurora A
Aurora kinase B = Aurora kinase B (Homo sapiens, UniProt Q96GD4); assay: Inhibition of human aurora B
Chain of Aurora kinase B (Q96GD4 whole entry): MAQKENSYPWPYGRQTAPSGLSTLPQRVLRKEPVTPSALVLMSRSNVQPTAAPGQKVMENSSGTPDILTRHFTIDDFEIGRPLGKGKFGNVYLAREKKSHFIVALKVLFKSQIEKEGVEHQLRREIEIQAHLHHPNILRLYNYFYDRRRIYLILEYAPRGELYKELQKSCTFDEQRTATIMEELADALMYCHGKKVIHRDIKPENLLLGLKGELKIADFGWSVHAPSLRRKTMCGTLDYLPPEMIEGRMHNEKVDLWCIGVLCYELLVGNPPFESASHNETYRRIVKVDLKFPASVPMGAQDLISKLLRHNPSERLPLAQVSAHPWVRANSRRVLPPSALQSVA

Structure (SMILES)	inhibition [1]	pIC50 (Aurora kinase A)	other results
c1cncc(-c2cn3ccnc3c(NCc3ccc(N4CCOCC4)cc3)n2)c1	41%		
COc1ccc(Nc2nc(-c3ccn(C)n3)cn3ccnc23)cc1		5.01	
COc1ccc(Nc2nc(-c3cccc(NS(=O)(=O)c4cccnc4)c3)cn3ccnc23)cc1		5.35	
COc1ccc(Nc2nc(-c3cccc(NS(=O)(=O)c4ccc(OC)cc4)c3)cn3ccnc23)cc1		5.17	
c1cncc(-c2cn3c(-c4cccnc4)cnc3c(Nc3ccc(N4CCOCC4)cc3)n2)c1		5.38	
Clc1cnc2c(Nc3ccc(N4CCOCC4)cc3)nc(-c3cccnc3)cn12			pIC50 (Aurora kinase C): 5.71; GI50 (HCT-116): 3.9 µM; GI50 (HeLa): 28 µM
Brc1cnc2c(Nc3ccc(N4CCOCC4)cc3)nc(-c3cccnc3)cn12		6.82	GI50 (HCT-116): 2.3 µM; GI50 (HeLa): 13.4 µM
COc1ccc(Nc2nc(-c3cccnc3)cn3ccnc23)cc1		5.54	
COc1ccc(Nc2nc(-c3cccc(Cl)c3)cn3ccnc23)cc1	46%		
COc1ccc(Nc2nc(-c3ccc(OC)nc3)cn3ccnc23)cc1	30%		
CS(=O)(=O)NCc1cccc(-c2cn3c(Cl)cnc3c(Nc3ccc(N4CCOCC4)cc3)n2)c1			Ratio IC50 (Homo sapiens): 70; pIC50 (Aurora kinase B): 4.98
COc1ccc(Nc2nc(-c3ccc(Cl)nc3)cn3ccnc23)cc1	28%		
COc1ccc(Nc2nc(-c3cccc(N)c3)cn3ccnc23)cc1		5.26	
COc1ccc(Nc2nc(-c3cccc(NC(=O)COc4ccccc4)c3)cn3ccnc23)cc1	22%		
COc1ccc(Nc2nc(-c3ccc(F)nc3)cn3ccnc23)cc1	32%		
COc1ccc(NC(=O)Nc2cccc(-c3cn4ccnc4c(Nc4ccc(OC)cc4)n3)c2)cc1		5.10	
c1cncc(-c2cn3ccnc3c(Nc3ccc(N4CCOCC4)cc3)n2)c1		5.67	
c1ccc(Nc2nc(-c3cccnc3)cn3ccnc23)cc1		5.17	
COc1ccc(Nc2nc(-c3cnn(Cc4ccccc4)c3)cn3ccnc23)cc1	38%		
CC(=O)Nc1ccc(Nc2nc(-c3cccnc3)cn3ccnc23)cc1		5.60	
Clc1ccc(Nc2nc(-c3cccnc3)cn3ccnc23)cc1		5.26	
OC1CCC(Nc2nc(-c3cccnc3)cn3ccnc23)CC1 (configuration not stated)	32%		
c1cncc(-c2cn3ccnc3c(NCCN3CCOCC3)n2)c1	33%		
COc1ccc(Nc2nc(-c3cccc(NC(=O)Nc4ccccc4)c3)cn3ccnc23)cc1		5.14	
COCC(=O)Nc1cccc(-c2cn3ccnc3c(Nc3ccc(OC)cc3)n2)c1		5.14	
O=C(O)c1ccc(Nc2ncc3c(n2)-c2ccc(Cl)cc2C(c2c(F)cccc2F)=NC3)cc1			Ratio IC50 (Homo sapiens): 90
c1cncc(-c2cn3ccnc3c(NCc3ccc4c(c3)OCCO4)n2)c1	35%		
Cc1cnc2c(Nc3ccc(N4CCOCC4)cc3)nc(-c3cccnc3)cn12		6.68	GI50 (HCT-116): 7.2 µM; GI50 (HeLa): 6.5 µM
CN(c1ccccc1)c1nc(-c2cccnc2)cn2ccnc12	27%		
O=C(Nc1ccc(Nc2nc(-c3cccnc3)cn3ccnc23)cc1)c1ccccc1		5.43	
